Test results from ChEMBL document CHEMBL2086275, “Docking studies, synthesis, characterization of some novel oxazine substituted 9-anilinoacridine derivatives and evaluation for their antioxidant and anticancer activities as topoisomerase II inhibitors” (Eur J Med Chem, 2012).
In brackets after ≈: the same amount, converted by molar mass.

How the values were obtained:
Assay type in all cases: functional
[1] = Antioxidant activity assessed as inhibition of superoxide radical-induced NBT reduction by alkaline DMSO method
[2] = Antioxidant activity assessed as hydrogen peroxide radical scavenging activity
[3] = Antitumor activity against mouse DLA cells after 3 hrs by trypan blue dye exclusion assay
Method in brief: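 DLA cells were grown in the peritoneal cavity of albino mice (25-30 g) by i.p. injection of 1×10^6 cells/mL. Cells were harvested on day 15, washed three times in HBSS and adjusted to 2×10^6 cells/mL. Cells were exposed to graded drug concentrations in PBS (1:1 volume) for 3 h at 37 °C, 5% CO2. Viability was counted by haemocytometer after 1:1 mixing with 0.4% trypan blue, and % inhibition and CTC50 were calculated.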

Row | IC50 [1] [µg/mL] | IC50 [2] [µg/mL] | Compound | CC50 [3] [µg/mL]
1 | > 500 | > 1000 | O=C(/C=C/c1ccc(Cl)cc1Cl)c1ccc(Nc2c3ccccc3nc3ccccc23)cc1 | 
2 | > 500 | > 1000 | O=C(/C=C/c1ccccc1Cl)c1ccc(Nc2c3ccccc3nc3ccccc23)cc1 | 
3 | > 500 | > 1000 | O=C(/C=C/c1ccccc1)c1ccc(Nc2c3ccccc3nc3ccccc23)cc1 | 
4 | > 500 | > 1000 | COc1ccc(/C=C/C(=O)c2ccc(Nc3c4ccccc4nc4ccccc34)cc2)cc1OC | 
5 | > 500 | > 1000 | O=C(/C=C/c1cccc([N+](=O)[O-])c1)c1ccc(Nc2c3ccccc3nc3ccccc23)cc1 | 
6 | > 500 | > 1000 | COc1cc(/C=C/C(=O)c2ccc(Nc3c4ccccc4nc4ccccc34)cc2)ccc1O | 
7 | > 500 | > 1000 | C/C=C/C(=O)c1ccc(Nc2c3ccccc3nc3ccccc23)cc1 | 
8 | > 500 | > 1000 | O=C(/C=C/c1cccc(Cl)c1)c1ccc(Nc2c3ccccc3nc3ccccc23)cc1 | 
9 | > 500 | > 1000 | O=C(/C=C/c1ccc(Cl)cc1)c1ccc(Nc2c3ccccc3nc3ccccc23)cc1 | 
10 | > 500 | > 1000 | O=C(/C=C/c1ccc([N+](=O)[O-])cc1)c1ccc(Nc2c3ccccc3nc3ccccc23)cc1 | 

Further lines, the compound ahead of its results:

Row | Compound | IC50 [1] [µg/mL] | IC50 [2] [µg/mL] | CC50 [3] [µg/mL]
11 | NC1N=C(c2cccc(Cl)c2)C=C(c2ccc(Nc3c4ccccc4nc4ccccc34)cc2)O1 (configuration not stated) | 37.43 (≈ 78.5 µM) | 36.01 (≈ 75.5 µM) | 820 (≈ 1720 µM)
12 | NC1N=C(c2cccc([N+](=O)[O-])c2)C=C(c2ccc(Nc3c4ccccc4nc4ccccc34)cc2)O1 (configuration not stated) | 29.03 (≈ 59.5 µM) | 12 (≈ 24.6 µM) | 600 (≈ 1230 µM)
13 | NC1N=C(c2ccc([N+](=O)[O-])cc2)C=C(c2ccc(Nc3c4ccccc4nc4ccccc34)cc2)O1 (configuration not stated) | 47.5 (≈ 97.4 µM) | 24.03 (≈ 49.3 µM) | 725 (≈ 1490 µM)
14 | NC1N=C(c2ccccc2Cl)C=C(c2ccc(Nc3c4ccccc4nc4ccccc34)cc2)O1 (configuration not stated) | 32.05 (≈ 67.2 µM) | 25.01 (≈ 52.4 µM) | 590 (≈ 1240 µM)
15 | COc1cc(C2=NC(N)OC(c3ccc(Nc4c5ccccc5nc5ccccc45)cc3)=C2)ccc1O (configuration not stated) | 24.02 (≈ 49.2 µM) | 14.5 (≈ 29.7 µM) | 250 (≈ 512 µM)
16 | O=C1O[C@H]([C@@H](O)CO)C(O)=C1O [ASCORBIC ACID] | 24.77 (≈ 141 µM) | 18.6 (≈ 106 µM) | 
17 | NC1N=C(c2ccc(Cl)cc2Cl)C=C(c2ccc(Nc3c4ccccc4nc4ccccc34)cc2)O1 (configuration not stated) | 28.02 (≈ 54.8 µM) | 20.03 (≈ 39.2 µM) | 180 (≈ 352 µM)
18 | CC1=NC(N)OC(c2ccc(Nc3c4ccccc4nc4ccccc34)cc2)=C1 (configuration not stated) | 26.3 (≈ 69.1 µM) | 14.2 (≈ 37.3 µM) | 140 (≈ 368 µM)
19 | NC1N=C(c2ccc(Cl)cc2)C=C(c2ccc(Nc3c4ccccc4nc4ccccc34)cc2)O1 (configuration not stated) | 68.13 (≈ 143 µM) | 30.01 (≈ 62.9 µM) | 640 (≈ 1340 µM)
20 | NC1N=C(c2ccccc2)C=C(c2ccc(Nc3c4ccccc4nc4ccccc34)cc2)O1 (configuration not stated) | 22.27 (≈ 50.3 µM) | 17.23 (≈ 38.9 µM) | 425 (≈ 960 µM)
21 | COc1ccc(C2=NC(N)OC(c3ccc(Nc4c5ccccc5nc5ccccc45)cc3)=C2)cc1OC (configuration not stated) | 28.01 (≈ 55.7 µM) | 18.06 (≈ 35.9 µM) | 190 (≈ 378 µM)
